Test results: ChEMBL document CHEMBL4513216, “Probing the Open Global Health Chemical Diversity Library for Multistage-Active Starting Points for Next-Generation Antimalarials” (ACS Infect Dis, 2020)

assay: Toxicity liver stage against HepG2, at 10uM; format: cell-based; design: test concentration 10 uM, cell line HepG2-A16-CD81EGFP; conditions: human, HepG2-A16-CD81EGFP cells; read-out: INHIBITION
How it was run: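 Uninfected HepG2-A16-CD81EGFP cells, 3 × 10^3 per well, 1536-well, plated on prespotted compound at 10 μM final, parasite-free screening media added to match infected plates; puromycin 10 μM positive, DMSO 0.5% negative; run in parallel with 48 h PbLuc assay at 37 °C, 5% CO2; viability by CellTiter-Glo luminescence, normalized to controls.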

Row | Compound | cytotoxicity at 10 µM
1 | CCc1ccc(CN(C)Cc2nc(COc3ccccc3)no2)nc1 | 6.58%
2 | COC(=O)c1cccc2nc([C@H]3CCN(Cc4ccccc4)C3)oc12 | 6.06%
3 | CCOC(=O)[C@@H]1[C@@H](OC)C(=O)N(C)C12CCN(C(=O)C(CC)CC)CC2 | -0.00815%
4 | CCCC(O)CN1CCC(=O)N(C)Cc2cc(F)ccc21 (configuration not stated) | -124%
5 | CC(C)(C)OC(=O)N1CC(=O)N(Cc2ccco2)CC(O)C1 (configuration not stated) | 4.11%
6 | O=c1c(NCCO)c(N2CCN(c3ccccc3)CC2)c1=O | -6.95%
7 | CCCNC(=O)Cn1nc(C)c2cnn(C(C)(C)C)c2c1=O | -3.57%
8 | CC(=O)Nc1cnc(Oc2ccccc2F)nc1 | -4.23%
9 | O=C(c1ncn2c1CNS(=O)(=O)c1ccccc1-2)N1CC=CC1 | 10.5%
10 | Cc1cccc(NC(=O)N2Cc3c(CN(C)C)nn(C)c3C2)c1 | 7.77%
11 | CCCS(=O)(=O)N1CCC2(CC(=O)N(c3cnn(C)c3)C2)C1 (configuration not stated) | 4.59%
12 | CCOCCCNC(=O)CN(c1cccc(F)c1)S(C)(=O)=O | 7.77%
13 | COC(=O)c1cccc(C(=O)N2CCN(c3ccccc3F)CC2)n1 | -10.9%
14 | CCn1nc(C)c2c1cnn2CCNS(=O)(=O)CC | 2.63%
15 | CN(C)Cc1cn(-c2ccccc2C(=O)NCC2CCCCN2C)cn1 (configuration not stated) | -0.94%
16 | CCn1cc(CN2CCc3nc(N4CCOCC4)nc(O)c3CC2)cn1 | -5.59%
17 | O=S1(=O)NCC2(CCN(Cc3ccc(Cl)s3)C2)Oc2ncccc21 (configuration not stated) | 4.65%
18 | COCCNC(=O)N1CCN(C(C)C(=O)NC(C)C)CC1 (configuration not stated) | 10.6%
19 | CN(C)CC(C)(O)CNC(=O)Nc1sc2ccccc2c1Cl (configuration not stated) | 11.5%
20 | O=S(=O)(NC1CCCOC1)c1ccc(C(F)(F)F)nc1 (configuration not stated) | -1.38%
21 | COC(=O)C(NC(=O)c1ccc(N(C)C)nc1)c1ccccc1 (configuration not stated) | 4.15%
22 | O=C(COCCOc1ccccc1)NC1CCN(C(=O)C2CC2)CC1 | -7.67%
23 | CCNC(=O)c1ccc(NC(=O)N(C)Cc2cc(C)on2)c(C)c1 | 6.2%

Row | Compound | cytotoxicity at 10 µM
24 | CC(C)c1nnc(CN2CCc3ccc(S(N)(=O)=O)cc32)o1 | 3.2%
25 | COc1cccc2c1CCC2NC(=O)NCc1csc(N(C)C)n1 (configuration not stated) | -1.37%
26 | COc1cccc(-c2nc(CNCc3cccnc3)cs2)c1 | -9.37%
27 | Cc1oc(CNC(=O)Cc2cccc(OC(F)F)c2)cc1C(=O)O | 7.04%
28 | CC(O)C1CCN(c2cc(Cl)ccc2C#N)CC1 (configuration not stated) | 4.92%
29 | Cc1noc(C)c1C(=O)NCCc1cccs1 | 12%
30 | O=C(Nc1cn[nH]c1)NC1CCN(c2ccccc2OC(F)F)C1 (configuration not stated) | 26.1%
31 | Cc1ccn2ncc(C(=O)N3CCCC(c4noc(C)n4)C3)c2n1 (configuration not stated) | -7.29%
32 | CCCc1noc(CCC(=O)N2CCCC(n3ccnc3C)C2)n1 (configuration not stated) | -4.39%
33 | COc1cc(C2(C(=O)NCC(=O)NC3CC3)CC2)ccc1C | -17.4%
34 | CCOc1ncccc1NC(=O)N1CCCC1c1cc(C)no1 (configuration not stated) | 0.87%
35 | Cc1ccccc1C(O)CNS(=O)(=O)Cc1cccc(C#N)c1 (configuration not stated) | -5.43%
36 | Cc1ccc(CNC(=O)NC2CCN(CC(F)F)CC2)cc1 | -6.25%
37 | CC(C)S(=O)(=O)CC(=O)NCC(Cc1ccc(F)cc1)C(N)=O (configuration not stated) | 6.75%
38 | CC(c1nc(C(C)(C)C)no1)N1CCN(C(=O)CN2CCOCC2)CC1 (configuration not stated) | -3.51%
39 | O=C(c1ccc(Cl)o1)N1CCCC1c1nnc2n1CCCCC2 (configuration not stated) | -4.52%
40 | O=C(c1cccnc1OCC(F)(F)F)N1CCCn2ncnc21 | -6.47%
41 | NC(=O)c1ccc(CN2CCC(N3CCCC3)CC2)cc1 | -2.3%
42 | CCCC(C#N)NC(=O)COC1CCCCC1 (configuration not stated) | 8.71%
43 | Cc1ccc2cc(C(=O)N3CCCCC3c3nc[nH]n3)ccc2n1 (configuration not stated) | -5.92%
44 | CCC(Nc1cccc(Oc2ccc(C#N)cc2)c1)C(N)=O (configuration not stated) | 38%
45 | CCn1nc(C)c(S(=O)(=O)Nc2ccccc2C(=O)OC)c1C | -0.678%
46 | CC(C)(C)c1ncc(C(=O)NCCn2ccnc2)s1 | 3.39%

Row | Compound | cytotoxicity at 10 µM
47 | COc1ccc(-n2ccc(CNCc3cccc(OC)c3)n2)cc1 | 3.12%
48 | CC1CN(C)c2ccccc2N(C(=O)c2c[nH]c(C(C)C)n2)C1 (configuration not stated) | 3.61%
49 | CCCNC(=O)C1CCN(CC(O)c2ccccc2)CC1 (configuration not stated) | -2.21%
50 | Nc1cc2c(nn1)CCN(C(=O)c1ccccc1Oc1cccnc1)C2 | -6.21%
51 | O=C1CC[C@H](C(=O)Nc2cnn(-c3ccccc3Br)c2)N1 | -2.84%
52 | c1csc(CCN2CCCC2c2noc(C3CC3)n2)c1 (configuration not stated) | 9.15%
53 | CC(C)c1ccc(CS(=O)(=O)Cc2nc(N)nc(N(C)C)n2)cc1 | 7.34%
54 | CC(OCC1CC1)C(=O)NCc1ccc(Cn2ccnc2)cc1 (configuration not stated) | 15.6%
55 | Cc1cc(C)n(CC2CCCN2CCCS(=O)(=O)N(C)C)n1 (configuration not stated) | -13.2%
56 | CN(Cc1ccco1)Cc1ccccc1CNC(=O)c1cc[nH]n1 | -8.11%
57 | CCc1ccc(C2CCCCCN2Cc2nc(CCOC)no2)o1 (configuration not stated) | 1.15%
58 | CN(C)C1COC2(CCN(Cc3ccncc3)CC2)C1 (configuration not stated) | -69.2%
59 | CCOC1COC2(CCN(S(=O)(=O)c3cccc(F)c3)CC2)C1 (configuration not stated) | 5.15%
60 | CSCC[C@@H](CO)n1ccnc1-c1nccn1C | -2.84%
61 | CSCc1noc(CN2CCC3(CC2)CC(=O)N(CC(C)C)C3)n1 | -0.0813%
62 | Cn1ccnc1CN(CCO)C(=O)c1nc2ccccc2s1 | 4.46%
63 | O=c1[nH]ccc2cc(-c3cc(O)cc(CCC4CCCCN4)c3)ccc12 (configuration not stated) | 1.81%
64 | O=C(c1cccc(F)c1)N1C[C@@H](CN2CCCCC2)[C@@H](CO)C1 | 3.78%
65 | Cc1ccc(-c2nc(CN3CCOCC3)no2)cc1N1CCNC1=O | -5.73%
66 | Cc1ccccc1-n1cc(CN(C)C[C@@H]2CCCN3CCCC[C@H]23)cn1 | -3.09%
67 | CCn1ccc(C(=O)N(C)Cc2cnn(-c3cccc(OC)c3)c2)n1 | 6.26%
68 | CC(C)c1noc(C(C)Nc2nccc(CCC(F)(F)F)n2)n1 (configuration not stated) | 2.08%
69 | CCN(CC)CCC(=O)N1CCc2c(nc(N(C)C)nc2N(C)C)C1 | -14.4%

Row | Compound | cytotoxicity at 10 µM
70 | Cc1n[nH]c(C)c1CNc1ccc(-c2nc(C3CC3)no2)cn1 | -24.3%
71 | CC(C)=CCN1CC2(CCN(Cc3c(F)cccc3F)CC2)CC1=O | -17%
72 | COc1ccc2cc(-c3n[nH]cc3CN3CCSCC3)ccc2c1 | 2.22%
73 | O=C(NCCCN1CCOCC1)C1CCCN(Cc2ccco2)C1 (configuration not stated) | -0.911%
74 | Cc1ncsc1CCN(C)Cc1cc2n(n1)CCN(S(C)(=O)=O)C2 | -12.8%
75 | O=C(CSc1ccccn1)N1CCN(CCO)[C@@H]2CS(=O)(=O)C[C@@H]21 | 9.87%
76 | Cc1nc(C)c(C(=O)NCCNc2cc(N3CCCC3)ncn2)s1 | -73.4%
77 | COCCN(C/C=C/c1ccccc1)Cc1[nH]cnc1C | 10.3%
78 | NC(=O)c1cc(-c2cccc(C(=O)O)c2)cs1 | 2.77%
79 | CN(C)C(C(=O)N1CCCC1)c1ccccc1F (configuration not stated) | 7.35%
80 | N#Cc1ccccc1C(=O)N1C[C@H](CO)C[C@H](CN2CCCC2)C1 | -17%
81 | CCCS(=O)(=O)N1CCN(c2ccnc(N3CCCC3)n2)CC1 | -11.3%
82 | CC(C)CN1CCCn2nc(CNC(=O)c3cccnc3O)cc2C1 | -14.4%
83 | CCCc1nc(C(C)(C)NC(=O)C2CC(=O)N(CC)C2)no1 (configuration not stated) | 3.51%
84 | COc1ccc(OC)c(CNCc2c(C(C)C)nn(C)c2N(C)C)c1 | -5.89%
85 | CC(Cn1ccnc1)NC(=O)Nc1ccccn1 (configuration not stated) | -16.4%
86 | CCOCC(O)CN1CCN(C(=O)c2ccc3c(c2)COC3)CC1 (configuration not stated) | -0.0716%
87 | COC(=O)CN1CCCN(C(=O)CCOc2cccc(C)c2C)CC1 | -1.73%
88 | Cc1cc(C)n(CC2CN(c3cnc4ccccc4n3)CCO2)n1 (configuration not stated) | -2.42%
89 | CCc1nc(CN(C(C)=O)C2CCN(CCc3ccccn3)C2)no1 (configuration not stated) | -11.6%
90 | CCN1CCN(c2ccc(CNC(=O)c3ccccc3F)cn2)CC1 | -16.4%
91 | COc1ccc(Cl)cc1C(=O)NC(CC(=O)O)c1cccs1 (configuration not stated) | -6.16%
92 | Cc1ccc(C(=O)NCc2ccc(N3CCCC(C(N)=O)C3)cc2)o1 (configuration not stated) | 0.742%

Row | Compound | cytotoxicity at 10 µM
93 | COc1ncccc1CNC(=O)Nc1cc(C)nn1C | -5.13%
94 | CCN1CCC(CNC(=O)C2(c3ccc(F)cc3)CC2)C1 (configuration not stated) | -23%
95 | Cc1cnn(CC2CN(Cc3nccn3CC(F)(F)F)CCO2)c1 (configuration not stated) | -11.7%
96 | CCCc1n[nH]c(C2CN(CCC(F)(F)F)CCO2)n1 (configuration not stated) | -13.9%
97 | CCn1cnnc1CNC(=O)c1cc(F)ccc1OC | -14.3%
98 | c1cc(CN2CCc3ncnc(C4CCOC4)c3CC2)ccn1 (configuration not stated) | -0.703%
99 | c1coc(CNc2ncc3c(n2)C2(CCNC2)COC3)c1 (configuration not stated) | 10.7%
100 | O=C(c1ccncc1)N1CCCn2nnc(COCCO)c2C1 | 10.5%
101 | O=C([C@H]1C[C@H]2OCC[C@H]2N(CC2CC2)C1)N1CCCCO1 | -69.2%
102 | CCc1c(C)[nH]c(C(C)(N)CC)nc1=O (configuration not stated) | -4.04%
103 | Cc1ccc(NCc2cn3c(n2)CN(Cc2ccc(C)o2)CC3)nn1 | 8.19%
104 | COc1cccc(CN2C[C@@H]3COC[C@]3(CN3CCOCC3)C2)c1 | -80.6%
105 | COCCN1CCO[C@@H]2CN(C(=O)NCc3cccnc3)CC[C@@H]2C1 | 6.65%
106 | CCOCC1CN(Cc2ccncc2)Cc2nn(C)cc21 (configuration not stated) | -79.8%
107 | COCCN1CCC12CCN(c1ncccn1)C2 (configuration not stated) | 9.76%
108 | CCOCC1CN(S(C)(=O)=O)Cc2cnn(CC3CCOCC3)c21 (configuration not stated) | -0.851%
109 | CN1CCN(C2CCN(C(=O)CCC3CCCC3)CC2)CC1 | 6.35%
110 | CN(C)C(=O)C1CCC2(CCNCC2)C1 (configuration not stated) | 8.59%
111 | CCOC(=O)c1cnn(C2CCN(C(=O)CC3C=CCC3)CC2)c1N (configuration not stated) | 7.87%
112 | O=C1OCCN1CC(=O)N1C[C@@H]2CC[C@H]1CN(C(=O)c1cccnc1)C2 | 11.6%
